Assay results reported in paper PMC12591034 (RSC Advances, 2025).

Legend:
Type in all cases: cell-based
[1] = system: NO production in LPS-stimulated RAW 264.7 macrophage cells; assay: Inhibition of NO production in LPS-stimulated RAW 264.7 cells; settings: Mus musculus, RAW264.7, read-out: IC50 Inhibition of NO-production
How it was run: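 RAW 264.7 murine macrophages were stimulated with LPS. NO release was measured as nitrite in the culture medium by the Griess reaction. Results are given as mean ± SD from three independent experiments. IC50 was estimated by curve fitting.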

[2] = system: A549 (lung) carcinoma cells; assay: Cytotoxicity, SRB assay, A549; settings: Homo sapiens, A549, read-out: IC50 Cytotoxicity A549
How it was run: (§1)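 Sulforhodamine B (SRB) cytotoxicity assay on human A549 lung, Hep-G2 liver and MCF-7 breast carcinoma cells, run alongside non-cancer HEK-293A embryonic kidney cells. Results are given as mean ± SD from three independent experiments. IC50 was estimated by curve fitting.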

[3] = system: Hep-G2 (liver) carcinoma cells; assay: Cytotoxicity, SRB assay, Hep-G2; settings: Homo sapiens, HepG2, read-out: IC50 Cytotoxicity Hep-G2
How it was run: as §1

[4] = system: MCF-7 (breast) carcinoma cells; assay: Cytotoxicity, SRB assay, MCF-7; settings: Homo sapiens, MCF7, read-out: IC50 Cytotoxicity MCF-7
How it was run: as §1

[5] = Cytotoxicity, SRB assay, HEK-293A; settings: human, HEK-293A embryonic kidney cells (normal cells)
[6] = system: A549, Hep-G2, and MCF-7 human cancer cell lines; assay: Cytotoxicity, SRB assay, stated across the cancer cell lines; settings: tested cell lines
How it was run: as §1

For C[C@H]1C(=O)CC[C@@H]2[C@]1(C)CC[C@H]1[C@@]2(C)CC[C@@]2(C)[C@@H]3CC(C)(C)CC[C@]3(CO)CC[C@]12C [Compound 7, canophyllol], which IC50 [1] is on record?
The IC50 was 79.9 ± 1.37 µM.

And the IC50 [2]?
The IC50 was 39.3 ± 1.29 µM.

What about the IC50 [3] of the same compound?
The IC50 was 22.4 ± 1.01 µM.

What about the IC50 [4] of the same compound?
The IC50 was 27.4 ± 1.19 µM.

And the IC50 [5]?
Its IC50 is 30.1 ± 1.25 µM.

What does the source list for Cc1c2ccncc2c(C)c2c1[nH]c1ccccc12 [Ellipticine, reference compound]?
IC50 [2]: 1.71 ± 0.08 µM; IC50 [3]: 1.42 ± 0.08 µM; IC50 [4]: 1.54 ± 0.04 µM; IC50 [5]: 1.34 ± 0.08 µM

Which IC50 [1] does the source give for COC(=O)c1c(C)cc(O)c(C=O)c1O [Compound 17, methyl haematommate] here?
Its IC50 is over 100 µM.

And the IC50 [2]?
Its IC50 is over 100 µM.

What about the IC50 [3] of the same compound?
Its IC50 is 80.7 ± 3.59 µM.

And the IC50 [4]?
Its IC50 is 99.3 ± 6.83 µM.

And the IC50 [5]?
Its IC50 is 70.7 ± 4.44 µM.

And the “cytotoxic activity in words” value [6]?
The value was “weakly active”.

Which IC50 [1] does the source give for C[C@H]1C(=O)CC[C@@H]2[C@]1(C)CC[C@H]1[C@@]2(C)CC[C@@]2(C)[C@@H]3CC(C)(C)CC[C@]3(C)CC[C@]12C [Compound 5, friedelin] here?
Its IC50 is over 100 µM.

What about the IC50 [2] of the same compound?
Its IC50 is over 100 µM.

What about the IC50 [3] of the same compound?
Its IC50 is over 100 µM.

What about the IC50 [4] of the same compound?
Its IC50 is over 100 µM.
